These results are taken from ChEMBL document CHEMBL1140556, “Design, structure-activity relationship, and pharmacokinetic profile of pyrazole-based indoline factor Xa inhibitors” (Bioorg Med Chem Lett, 2007).

The target in one data set is Trypsin (Homo sapiens, UniProt P07477+P07478+P35030). Description: Inhibition of human trypsin. It is filed as protein assay. Summed up:
(§1)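 Ki values were measured against the purified human enzymes.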

Another data set has as its target Coagulation factor X (Homo sapiens, UniProt P00742). Description: Inhibition of human factor 10a. The method in brief: as §1
A further data set has as its target Prothrombin (Homo sapiens, UniProt P00734). As to the kind of experiment: Inhibition of human thrombin.
Data set [1] can be described thus: (§2) Volume of distribution at steady state in dog at 0.5 mg/kg, iv and 0.2 mg/kg, po. It is filed as ADME, organism-based, Canis lupus familiaris. As to conditions: in vivo, read-out: Vdss. The method in brief: (§3)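 Cassette (N-in-1) dosing, with compounds given together at 0.5 mg/kg iv and 0.2 mg/kg po; one animal per route (n = 1). Clearance, steady-state volume of distribution, oral half-life and oral bioavailability (F%) were derived from plasma levels.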

Data set [2] can be described thus: Clearance in dog at 0.5 mg/kg, iv and 0.2 mg/kg, po. In kind it is ADME, organism-based, Canis lupus familiaris. As to conditions: in vivo. Summed up: as §3
In a further data set the test system is Plasma. As to the kind of experiment: Anticoagulant potency in human plasma assessed as concentration required to double prothrombin time. It is filed as functional.
A short description of data set [3]: Apparent permeability across Caco-2 cells. In kind it is ADME, cell-based. As to conditions: human.
Data set [4] is described as follows: Oral bioavailability in dog at 0.2 mg/kg. It is filed as ADME, organism-based, Canis lupus familiaris. As to conditions: in vivo. The method in brief:
as §3

Data set [5] in a line: Half life in dog at 0.2 mg/kg, po. In kind it is ADME, organism-based, Canis lupus familiaris. More on the design: dose 0.2 mg/kg, route oral. As to conditions: in vivo. The method in brief: as §3
The test system of the next data set is Canis familiaris. Described as §2. As to conditions: in vivo. It is filed as ADME, organism-based, Canis lupus familiaris. Summed up:
as §3

The structures appear in SMILES notation. A value given as a limit tells only on which side of the number the result lay.

Chain of Coagulation factor X (P00742 41-179 limits assumed): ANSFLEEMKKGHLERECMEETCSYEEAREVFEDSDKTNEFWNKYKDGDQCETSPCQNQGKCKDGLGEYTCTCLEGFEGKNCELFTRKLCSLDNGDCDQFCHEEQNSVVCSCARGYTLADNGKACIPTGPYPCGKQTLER
Chain of Coagulation factor X (P00742 235-488 limits assumed): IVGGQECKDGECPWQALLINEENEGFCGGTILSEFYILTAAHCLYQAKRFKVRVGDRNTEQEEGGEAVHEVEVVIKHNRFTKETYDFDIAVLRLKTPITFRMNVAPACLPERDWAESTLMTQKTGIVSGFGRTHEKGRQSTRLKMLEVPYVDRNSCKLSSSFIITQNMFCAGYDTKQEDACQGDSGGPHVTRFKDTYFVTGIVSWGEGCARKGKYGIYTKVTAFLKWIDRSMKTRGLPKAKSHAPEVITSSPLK

What is called Ki is a measure of affinity in units of concentration, obtained from inhibition or displacement. The low end stands for a stronger hold on the target, the high end for a looser hold on the target. Take `CS(=O)(=O)c1ccccc1-c1ccc2c(c1)CCCN2C(=O)c1cc(C(F)(F)F)nn1-c1ccc2onc(N)c2c1`: the inhibitory constant (Ki) is greater than 4.2 µM on Trypsin, 2000 nM on Coagulation factor X and greater than 6.3 µM on Prothrombin.
As to `CN(C)Cc1nccn1-c1ccc2c(c1)CCN2C(=O)c1cc(C(N)=O)nn1-c1ccc2onc(N)c2c1`, the affinity at Coagulation factor X, expressed as Ki, was 2.2 nM.
For `CS(=O)(=O)c1ccccc1-c1ccc(NC(=O)c2cc(C(F)(F)F)nn2-c2ccc3onc(N)c3c2)c(F)c1`, at Trypsin, the Ki is greater than 5.2 µM.
For the compound `Nc1noc2ccc(-n3nc(C(F)(F)F)cc3C(=O)N3CCc4cc(-c5ccccc5CN5CCCC5)ccc43)cc12`, the Ki is greater than 40 µM on Trypsin, 4.9 nM on Coagulation factor X and 15 µM on Prothrombin. In addition, the Vd in data set [1] worked out at 20 L/kg. The clearance in data set [2] is 123 mL/min/kg.
With `CN(C)CC(=O)N(C)c1ccc2c(c1)N(C(=O)c1cc(C(N)=O)nn1-c1ccc3onc(N)c3c1)CC2`, the affinity on Coagulation factor X corresponds to a Ki of 350 nM.
`CS(=O)(=O)c1ccccc1-c1ccc2c(c1)CCN2C(=O)c1cc(C(F)(F)F)nn1-c1ccc2onc(N)c2c1`: the Ki was greater than 2.5 µM on Trypsin, 1.5 nM at Coagulation factor X and greater than 21 µM at Prothrombin. The Activity in the data set with Plasma came out at 26 µM.
For the compound `CS(=O)(=O)c1ccccc1-c1ccc2c(c1)CCN2C(=O)c1cc(C(N)=O)nn1-c1ccc2onc(N)c2c1`, the Ki at Coagulation factor X is 0.82 nM; at Prothrombin, greater than 20 µM. Moreover, the Activity in the data set with Plasma was determined as 41 µM.
The Papp is the rate of passage across a membrane or cell layer, normalised by area and donor concentration. Take `CN(C)Cc1ccccc1-c1ccc2c(c1)CCN2C(=O)c1cc(C(N)=O)nn1-c1ccc2onc(N)c2c1`: the Ki at Trypsin was greater than 20 µM; on Coagulation factor X it was 1 nM. The Papp in [3] was found to be 0.3 ×10⁻⁶ cm/s. In addition, the Activity in the data set on Plasma was 3 µM.
What is called bioavailability is dose-corrected exposure relative to a reference, in per cent. Read a high bioavailability as good availability. The term half-life denotes the time in which the quantity being followed falls by half. High values mean slow decline, low ones rapid decline. Take `Nc1noc2ccc(-n3nc(C(F)(F)F)cc3C(=O)N3CCc4cc(-c5ccccc5S(N)(=O)=O)ccc43)cc12`: the Ki at Trypsin is greater than 2.5 µM; at Coagulation factor X it was 2.7 nM; on Prothrombin, greater than 21 µM. In addition, in [1], the Vd is 2 L/kg. Moreover, the bioavailability in data set [4] came to 66%. The compound also gave a clearance in [2] of 10.5 mL/min/kg. Further, the half-life in data set [5] is 240 min. Also, the Activity with Plasma is 28 µM.
`CC(=O)N(C)Cc1nccn1-c1ccc2c(c1)CCN2C(=O)c1cc(C(N)=O)nn1-c1ccc2onc(N)c2c1` had a Ki at Coagulation factor X of 4.8 nM.
Take `NC(=O)c1cc(C(=O)N2CCc3cc(-c4ccccc4CN4CCCC4)ccc32)n(-c2ccc3onc(N)c3c2)n1`: the Ki on Coagulation factor X is 0.63 nM. Also, the Vd in data set [1] was 6.2 L/kg. Also, the Papp in data set [3] was 0.7 ×10⁻⁶ cm/s. For the same compound, the clearance in data set [2] is 59.5 mL/min/kg. For the same compound, the Activity in the data set on Plasma turned out to be 2.1 µM.
In turn, `CN(Cc1nccn1-c1ccc2c(c1)CCN2C(=O)c1cc(C(N)=O)nn1-c1ccc2onc(N)c2c1)S(C)(=O)=O` gave a Ki at Coagulation factor X of 6.9 nM.
`CS(=O)(=O)c1ccccc1-c1ccc2c(c1)N(C(=O)c1cc(C(N)=O)nn1-c1ccc3onc(N)c3c1)CC2`: affinity on Coagulation factor X was put at a Ki of 1400 nM.
Turning to `CS(=O)(=O)c1ccccc1-c1ccc2c(c1)C(=O)CCN2C(=O)c1cc(C(F)(F)F)nn1-c1ccc2onc(N)c2c1`, the Ki on Trypsin was greater than 4.2 µM; on Coagulation factor X it was 500 nM; on Prothrombin, greater than 21 µM.
Take `NC(=O)c1cc(C(=O)N2CCc3cc(N4CCCCC4=O)ccc32)n(-c2ccc3onc(N)c3c2)n1`: on Coagulation factor X, the affinity corresponds to a Ki of 2.4 nM. Further, the Vd in data set [1] came out at 0.2 L/kg. The bioavailability in data set [4] worked out at 6%. In addition, in data set [3], the Papp stood at 0.1 ×10⁻⁶ cm/s. Further, the clearance in [2] was 3.67 mL/min/kg. For the same compound, in data set [5], the half-life was 96 min. For the same compound, in the data set on Plasma, the Activity stood at 3.3 µM.
`CN(C)CC(=O)N(C)c1ccc2c(c1)CCN2C(=O)c1cc(C(N)=O)nn1-c1ccc2onc(N)c2c1`: affinity at Coagulation factor X was put at a Ki of 6.8 nM.
Turning to `NC(=O)c1cc(C(=O)N2CCc3cc(-n4ccccc4=O)ccc32)n(-c2ccc3onc(N)c3c2)n1`, the affinity at Coagulation factor X, expressed as Ki, was 0.2 nM. Besides, the Papp in data set [3] is 0.1 ×10⁻⁶ cm/s. In addition, the Activity in the data set with Plasma amounted to 1.9 µM.
As to `CS(=O)(=O)c1ccccc1-c1ccc2c(c1)C(O)CCN2C(=O)c1cc(C(F)(F)F)nn1-c1ccc2onc(N)c2c1` (racemic), the results for the Ki at Trypsin, on Coagulation factor X and on Prothrombin were greater than 4.2 µM, 1400 nM and greater than 6.3 µM, respectively.
For `CN(C)Cc1nccn1-c1ccc(NC(=O)c2cc(C(F)(F)F)nn2-c2ccc3onc(N)c3c2)c(F)c1` [RAZAXABAN], the Vdss with Canis familiaris turned out to be 3.4 L/kg. Besides, the clearance in data set [2] is 18.3 mL/min/kg.
In the case of `CS(=O)(=O)c1ccccc1-c1ccc2c(c1)OCCN2C(=O)c1cc(C(F)(F)F)nn1-c1ccc2onc(N)c2c1`, the Ki on Coagulation factor X is 71 nM; on Prothrombin, greater than 21 µM.
In turn, `NC(=O)c1cc(C(=O)N2CCc3cc(N4CCCCCC4=O)ccc32)n(-c2ccc3onc(N)c3c2)n1` yielded a Ki on Coagulation factor X of 15 nM.
In the case of `Nc1noc2ccc(-n3nc(C(F)(F)F)cc3C(=O)N3CCCCc4cc(-c5ccccc5S(N)(=O)=O)ccc43)cc12`, the figures for the Ki at Trypsin, on Coagulation factor X and on Prothrombin were greater than 4.2 µM, 3400 nM and greater than 6.3 µM, respectively.
On to `CN(C)Cc1ccccc1-c1ccc2c(c1)CCN2C(=O)c1cc(C(F)(F)F)nn1-c1ccc2onc(N)c2c1`, for which the Ki on Coagulation factor X is 19 nM; at Prothrombin it was 19.2 µM.
`NC(=O)c1cc(C(=O)N2CCc3ccc(N4CCCCCC4=O)cc32)n(-c2ccc3onc(N)c3c2)n1` came in with a Ki at Coagulation factor X of 1100 nM.
